The nature of series [1]: Metabolic stability in rat liver microsomes assessed as compound remaining at 5 uM after 30 mins. The following applies: read-out: Stability. Format: ADME, Microsome. On the technique in general: Liver microsomes are vesicles of endoplasmic reticulum, rich in cytochrome P450 enzymes.
For series [2], the system named is Blood. The series is described as follows: Drug uptake in mouse blood at 200 ug, ip at 6 hrs. Format: ADME, organism-based. The following applies: in vivo. The procedure, abridged: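 Mice (8–10 weeks, 25–35 g) received 200 μg of each of two inhibitors together by ip injection in DMSO/Tween-80/PEG400 formulation. Blood taken at 6 h, diluted with equal volume of water, extracted with ethyl acetate, LC/MS against standards. SE, 3 mice.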

Series [3] in a line: Half life in rat liver microsomes at 5 uM. The series is classed as ADME, Microsome.
Series [4] concerns Mus musculus. As to the kind of experiment: Antidiuretic activity in mouse assessed as reduction in urine osmolality at 400 ug, ip administered 1 hr followed by dDAVP administration (reference value: >3 Osm/kg). Format: functional.
Series [5] concerns Kidney. The series is described as follows: Drug uptake in mouse kidney at 400 ug, ip administered as bolus dose. Format: ADME, organism-based. The following applies: in vivo, read-out: Drug uptake.
For series [6], the species on record is Homo sapiens. As to the kind of experiment: Inhibition of UT-B-mediated urea transport in human erythrocytes incubated for 10 mins prior to urea addition by Stopped-flow light scattering assay. Format: cell-based. The procedure, abridged:
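Human venous blood in heparin, kept at 4 °C and used within 48 h, diluted in PBS to ~0.5% hematocrit. Inhibitor for 10 min, then mixed 1:1 in stopped-flow to impose a 100 mM inward urea gradient. Cell swelling followed as 90° scattered light at 530 nm. Urea permeability and % inhibition computed.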

Series [7] is described as follows: Drug excretion in mouse urine at 400 ug, ip administered as bolus dose. Conditions: in vivo. The series is classed as ADME, organism-based.

Here are results for twelve compounds from ChEMBL document CHEMBL2163305, “Nanomolar potency and metabolically stable inhibitors of kidney urea transporter UT-B” (J Med Chem, 2012).

Consider `CC(C)c1ccc(S(=O)(=O)c2nnn3c2nc(NCc2cccc4ccccc24)c2sccc23)cc1`, for which, in series [1], the remaining at 0.5 h, 5 µM was found to be 45%.

On to `CCc1ccc(S(=O)(=O)c2nnn3c2nc(NCc2cccs2)c2sccc23)cc1`, for which the Drug uptake entry in series [2] was “Active”. Moreover, in series [1], the remaining at 0.5 h, 5 µM was < 5%. The same compound showed a half-life at 5 µM in series [3] of 0.0467 h.

As to `O=S(=O)(c1cccs1)c1nnn2c1nc(NCc1cccs1)c1sccc12`, the remaining at 0.5 h, 5 µM in series [1] was < 5%.

On to `COc1ccc(S(=O)(=O)c2nnn3c2nc(NCc2cccs2)c2sccc23)cc1`, for which, in series [1], the remaining at 0.5 h, 5 µM came out at 6%.

For `O=S(=O)(c1ccc(OC(F)(F)F)cc1)c1nnn2c1nc(NCc1cccs1)c1sccc12`, the remaining at 0.5 h, 5 µM in series [1] came to 95%.

For `O=S(=O)(c1ccc(C(F)(F)F)cc1)c1nnn2c1nc(NCc1cccs1)c1sccc12`, in series [1], the remaining at 0.5 h, 5 µM amounted to 99%.

On to `CC(C)c1ccc(S(=O)(=O)c2nnn3c2nc(NCc2ccco2)c2sccc23)cc1`, for which the remaining at 0.5 h, 5 µM in series [1] was > 99%.

Regarding `CC(C)c1ccc(S(=O)(=O)c2nnn3c2nc(NCc2cccs2)c2sccc23)cc1`, the remaining at 0.5 h, 5 µM in series [1] was < 5%.

In the case of `CC(F)(F)c1ccc(S(=O)(=O)c2nnn3c2nc(NCc2cccs2)c2sccc23)cc1`, the Drug uptake entry in series [2] is “Active”. For the same compound, the remaining at 0.5 h, 5 µM in series [1] amounted to 96%. Besides, in series [4], the Activity is 0.5 Osm/kg. Besides, the concentration in series [5] was > 1000 nM. The inhibition result in series [6] was “Dose-dependent effect”. In addition, the half-life at 5 µM in series [3] turned out to be 2 h. Besides, the Drug excretion in series [7] was > 1 µM.

Consider `O=S(=O)(c1ccc(Br)cc1)c1nnn2c1nc(NCc1cccs1)c1sccc12`, for which the remaining at 0.5 h, 5 µM in series [1] was 60%.

As to `COc1ccc(CNc2nc3c(S(=O)(=O)c4ccc(C(C)C)cc4)nnn3c3ccsc23)cc1`, the remaining at 0.5 h, 5 µM in series [1] was determined as 7%.

For the compound `O=S(=O)(c1ccc(F)cc1)c1nnn2c1nc(NCc1cccs1)c1sccc12`, the remaining at 0.5 h, 5 µM in series [1] worked out at 27%.

The term half-life denotes the time needed for the level to fall by half in the phase considered. A high value points to slow loss.
